Converted amounts (≈) assume the structure as drawn.
What was measured:
Assay type in all cases: functional
Aspergillus flavus [1] = experiment: Antimicrobial activity against Aspergillus flavus MTCC 873 after 48 hrs by microdilution method; conditions: MTCC 873, 48 h
In short: (§1)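 The minimal inhibitory concentration was determined by dilution, alongside minimal bactericidal concentration for bacterial strains and minimal fungicidal concentration for fungal strains. Tests were run in six replicates, and the value is the mean of at least three determinations.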

Aspergillus flavus [2] = experiment: Antimicrobial activity against Aspergillus flavus MTCC 873 at 50 ug/ml after 48 hrs by disc diffusion method; conditions: MTCC 873, 48 h, read-out: DIZ
In short: (§2)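 Agar diffusion read-out is the diameter of the inhibition zone in mm. Each test was run in six replicates and reported as mean ± standard deviation, taken from at least three determinations.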

Fusarium verticillioides [3] = experiment: Antimicrobial activity against Fusarium moniliforme MTCC 156 at 100 ug/ml after 48 hrs by disc diffusion method; conditions: MTCC 156, 48 h, read-out: DIZ; in short: as §2
Escherichia coli [4] = experiment: Antimicrobial activity against Escherichia coli MTCC 724 at 50 ug/ml after 24 hrs by disc diffusion method; conditions: MTCC 724, 24 h, read-out: DIZ; in short: as §2
Staphylococcus aureus [5] = experiment: Antimicrobial activity against Staphylococcus aureus MTCC 96 at 50 ug/ml after 24 hrs by disc diffusion method; conditions: MTCC 96, 24 h, read-out: DIZ; in short: as §2
Bacillus cereus [6] = experiment: Antimicrobial activity against Bacillus cereus MTCC 8372 after 24 hrs by microdilution method; conditions: MTCC 8372, 24 h; in short: as §1
Bacillus cereus [7] = experiment: Antimicrobial activity against Bacillus cereus MTCC 8372 at 50 ug/ml after 24 hrs by disc diffusion method; conditions: MTCC 8372, 24 h, read-out: DIZ; in short: as §2
Klebsiella pneumoniae [8] = experiment: Antimicrobial activity against Klebsiella pneumoniae MTCC 3384 at 100 ug/ml after 24 hrs by disc diffusion method; conditions: MTCC 3384, 24 h, read-out: DIZ; in short: as §2
Aspergillus niger [9] = experiment: Antimicrobial activity against Aspergillus niger MTCC 281 after 48 hrs by microdilution method; conditions: MTCC 281, 48 h; in short: as §1
Escherichia coli [10] = experiment: Antimicrobial activity against Escherichia coli MTCC 724 at 100 ug/ml after 24 hrs by disc diffusion method; conditions: MTCC 724, 24 h, read-out: DIZ; in short: as §2
Staphylococcus aureus [11] = experiment: Antimicrobial activity against Staphylococcus aureus MTCC 96 at 100 ug/ml after 24 hrs by disc diffusion method; conditions: MTCC 96, 24 h, read-out: DIZ; in short: as §2
Klebsiella pneumoniae [12] = experiment: Antimicrobial activity against Klebsiella pneumoniae MTCC 3384 at 50 ug/ml after 24 hrs by disc diffusion method; conditions: MTCC 3384, 24 h, read-out: DIZ; in short: as §2
Fusarium oxysporum [13] = experiment: Antimicrobial activity against Fusarium oxysporum MTCC 284 after 48 hrs by microdilution method; conditions: MTCC 284, 48 h; in short: as §1
Fusarium oxysporum [14] = experiment: Antimicrobial activity against Fusarium oxysporum MTCC 284 at 50 ug/ml after 48 hrs by disc diffusion method; conditions: MTCC 284, 48 h, read-out: DIZ; in short: as §2
Fusarium verticillioides [15] = experiment: Antimicrobial activity against Fusarium moniliforme MTCC 156 at 50 ug/ml after 48 hrs by disc diffusion method; conditions: MTCC 156, 48 h, read-out: DIZ; in short: as §2
Aspergillus niger [16] = experiment: Antimicrobial activity against Aspergillus niger MTCC 281 at 100 ug/ml after 48 hrs by disc diffusion method; conditions: MTCC 281, 48 h, read-out: DIZ; in short: as §2
Klebsiella pneumoniae [17] = experiment: Antimicrobial activity against Klebsiella pneumoniae MTCC 3384 after 24 hrs by microdilution method; conditions: MTCC 3384, 24 h; in short: as §1
Escherichia coli [18] = experiment: Antimicrobial activity against Escherichia coli MTCC 724 after 24 hrs by microdilution method; conditions: MTCC 724, 24 h; in short: as §1
Fusarium verticillioides [19] = experiment: Antimicrobial activity against Fusarium moniliforme MTCC 156 after 48 hrs by microdilution method; conditions: MTCC 156, 48 h; in short: as §1
Aspergillus flavus [20] = experiment: Antimicrobial activity against Aspergillus flavus MTCC 873 at 100 ug/ml after 48 hrs by disc diffusion method; conditions: MTCC 873, 48 h, read-out: DIZ; in short: as §2
Bacillus cereus [21] = experiment: Antimicrobial activity against Bacillus cereus MTCC 8372 at 100 ug/ml after 24 hrs by disc diffusion method; conditions: MTCC 8372, 24 h, read-out: DIZ; in short: as §2
Staphylococcus aureus [22] = experiment: Antimicrobial activity against Staphylococcus aureus MTCC 96 after 24 hrs by microdilution method; conditions: MTCC 96, 24 h; in short: as §1
Aspergillus niger [23] = experiment: Antimicrobial activity against Aspergillus niger MTCC 281 at 50 ug/ml after 48 hrs by disc diffusion method; conditions: MTCC 281, 48 h, read-out: DIZ; in short: as §2
Fusarium oxysporum [24] = experiment: Antimicrobial activity against Fusarium oxysporum MTCC 284 at 100 ug/ml after 48 hrs by disc diffusion method; conditions: MTCC 284, 48 h, read-out: DIZ; in short: as §2

MIC (Aspergillus flavus [1]) | MIC (Bacillus cereus [6]) | MIC (Aspergillus niger [9]) | MIC (Fusarium oxysporum [13]) | SMILES | MFC (Aspergillus flavus [1]) | zone of inhibition at 50 µg/mL (Aspergillus flavus [2]) | zone of inhibition at 100 µg/mL (Fusarium verticillioides [3]) | zone of inhibition at 50 µg/mL (Escherichia coli [4]) | zone of inhibition at 50 µg/mL (Staphylococcus aureus [5]) | MBC (Bacillus cereus [6]) | zone of inhibition at 50 µg/mL (Bacillus cereus [7]) | zone of inhibition at 100 µg/mL (Klebsiella pneumoniae [8]) | MFC (Aspergillus niger [9]) | zone of inhibition at 100 µg/mL (Escherichia coli [10]) | zone of inhibition at 100 µg/mL (Staphylococcus aureus [11]) | zone of inhibition at 50 µg/mL (Klebsiella pneumoniae [12]) | MFC (Fusarium oxysporum [13]) | zone of inhibition at 50 µg/mL (Fusarium oxysporum [14]) | zone of inhibition at 50 µg/mL (Fusarium verticillioides [15]) | zone of inhibition at 100 µg/mL (Aspergillus niger [16]) | further results
50 µg/mL (≈ 121 µM) | 40 µg/mL (≈ 96.9 µM) | 50 µg/mL (≈ 121 µM) | 30 µg/mL (≈ 72.7 µM) | Cc1c(-c2nnc(-c3ccccc3)o2)c(-c2ccc(Cl)cc2)nn1-c1ccccc1 | 275 µg/mL (≈ 666 µM) | 6 mm | 8 mm | 11 mm | 5 mm | 240 µg/mL (≈ 581 µM) | 6 mm | 9 mm | 275 µg/mL (≈ 666 µM) | 18 mm | 10 mm | 5 mm | 215 µg/mL (≈ 521 µM) | 14 mm | 5 mm | 10 mm | MBC (Klebsiella pneumoniae [17]): 250 µg/mL (≈ 606 µM); MIC (Klebsiella pneumoniae [17]): 50 µg/mL (≈ 121 µM); MBC (Escherichia coli [18]): 250 µg/mL (≈ 606 µM); MIC (Escherichia coli [18]): 40 µg/mL (≈ 96.9 µM); MFC (Fusarium verticillioides [19]): 270 µg/mL (≈ 654 µM); MIC (Fusarium verticillioides [19]): 40 µg/mL (≈ 96.9 µM); zone of inhibition at 100 µg/mL (Aspergillus flavus [20]): 10 mm; zone of inhibition at 100 µg/mL (Bacillus cereus [21]): 10 mm; MBC (Staphylococcus aureus [22]): 250 µg/mL (≈ 606 µM); MIC (Staphylococcus aureus [22]): 50 µg/mL (≈ 121 µM); zone of inhibition at 50 µg/mL (Aspergillus niger [23]): 8 mm; zone of inhibition at 100 µg/mL (Fusarium oxysporum [24]): 22 mm
30 µg/mL (≈ 72.7 µM) | 40 µg/mL (≈ 96.9 µM) | 25 µg/mL (≈ 60.6 µM) | 40 µg/mL (≈ 96.9 µM) | Cc1c(-c2nnc(-c3ccc(Cl)cc3)o2)c(-c2ccccc2)nn1-c1ccccc1 | 230 µg/mL (≈ 557 µM) | 14 mm | 8 mm | 10 mm | 5 mm | 240 µg/mL (≈ 581 µM) | 4 mm | 12 mm | 215 µg/mL (≈ 521 µM) | 12 mm | 10 mm | 6 mm | 275 µg/mL (≈ 666 µM) | 4 mm | 6 mm | 24 mm | MBC (Klebsiella pneumoniae [17]): 220 µg/mL (≈ 533 µM); MIC (Klebsiella pneumoniae [17]): 30 µg/mL (≈ 72.7 µM); MBC (Escherichia coli [18]): 235 µg/mL (≈ 569 µM); MIC (Escherichia coli [18]): 35 µg/mL (≈ 84.8 µM); MFC (Fusarium verticillioides [19]): 300 µg/mL (≈ 727 µM); MIC (Fusarium verticillioides [19]): 55 µg/mL (≈ 133 µM); zone of inhibition at 100 µg/mL (Aspergillus flavus [20]): 16 mm; zone of inhibition at 100 µg/mL (Bacillus cereus [21]): 8 mm; MBC (Staphylococcus aureus [22]): 250 µg/mL (≈ 606 µM); MIC (Staphylococcus aureus [22]): 45 µg/mL (≈ 109 µM); zone of inhibition at 50 µg/mL (Aspergillus niger [23]): 9 mm; zone of inhibition at 100 µg/mL (Fusarium oxysporum [24]): 8 mm
40 µg/mL (≈ 137 µM) | 40 µg/mL (≈ 137 µM) | 45 µg/mL (≈ 154 µM) | 45 µg/mL (≈ 154 µM) | Cc1c(C(=O)NN)c(-c2ccccc2)nn1-c1ccccc1 | 275 µg/mL (≈ 941 µM) | 2 mm | 6 mm | 9 mm | 2 mm | 260 µg/mL (≈ 889 µM) | 4 mm | 8 mm | 260 µg/mL (≈ 889 µM) | 11 mm | 9 mm | 5 mm | 270 µg/mL (≈ 924 µM) | 3 mm | 4 mm | 8 mm | MBC (Klebsiella pneumoniae [17]): 230 µg/mL (≈ 787 µM); MIC (Klebsiella pneumoniae [17]): 35 µg/mL (≈ 120 µM); MBC (Escherichia coli [18]): 240 µg/mL (≈ 821 µM); MIC (Escherichia coli [18]): 35 µg/mL (≈ 120 µM); MFC (Fusarium verticillioides [19]): 280 µg/mL (≈ 958 µM); MIC (Fusarium verticillioides [19]): 50 µg/mL (≈ 171 µM); zone of inhibition at 100 µg/mL (Aspergillus flavus [20]): 6 mm; zone of inhibition at 100 µg/mL (Bacillus cereus [21]): 6 mm; MBC (Staphylococcus aureus [22]): 250 µg/mL (≈ 855 µM); MIC (Staphylococcus aureus [22]): 40 µg/mL (≈ 137 µM); zone of inhibition at 50 µg/mL (Aspergillus niger [23]): 2 mm; zone of inhibition at 100 µg/mL (Fusarium oxysporum [24]): 8 mm
